What all share (format): cell-based, human
The test system of one assay is MRC-5 fibroblasts. Kind of assay: MTT cytotoxicity assay, non-tumour cells. The note with it: read-out: IC50 (μM) ± S.D. MRC-5, 72 hrs treatment, MTT test. In general terms: Tetrazolium dyes change colour on reduction, which living cells bring about.
The test system of the next assay is DLD1 cells. Kind of assay: MTT cytotoxicity assay. The note with it: read-out: IC50 (μM) ± S.D. DLD1; 72 hrs treatment, MTT test.
For another assay, the system named is SW480 cells. In words: MTT cytotoxicity assay. The note with it: read-out: IC50 (μM) ± S.D. SW480; 72 hrs treatment, MTT test. In outline: (§1)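 Cells grown with 10% foetal calf serum, penicillin/streptomycin and 2 mM L-glutamine (HCT-15 in RPMI, SW480 in DMEM). Exposed 72 hrs to increasing concentrations diluted from 1 mg/ml stocks in physiological solution, then MTT read-out. Mean absorbance per dose expressed as % of control versus concentration. IC50 from four-parameter logistic fit. Means ± S.D. of at least three measurements.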

In another assay the test system is HFF-1 fibroblasts. Kind of assay: MTT cytotoxicity assay, non-tumour cells. The note with it: read-out: IC50 (μM) ± S.D. HFF-1, 72 hrs treatment, MTT test.
In assay [1] the test system is LoVo cells. In words: MTT cytotoxicity assay. The note with it: read-out: IC50 (μM) ± S.D. LoVo, MTT test.
For another assay, the system named is HCT-15 cells. In words: MTT cytotoxicity assay. The note with it: read-out: IC50 (μM) ± S.D. HCT-15; 72 hrs treatment, MTT test. In outline:
as §1

Assay [2] concerns cytochrome c release in LoVo cells. Kind of assay: Cytochrome c release. The note with it: IC50 concentration, 12 hrs (CP also 6 and 24 hrs). In a few lines: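 LoVo cells (30 × 10⁶) were exposed to the test compound for 12 hrs. Cytochrome c release was then assessed by Western blotting. Values are means ± S.D. of at least three measurements.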
Assay [3] has as its system caspase-3/-7, -6, -8, -9 in LoVo cells. In words: Caspase activation. The note with it: 12 or 24 hrs. In outline:
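LoVo cells (10⁶) exposed 12 or 24 hrs, then lysed in 1% Triton X-100, sucrose, 5 mM EDTA, 10 mM Tris-HCl, 2 mM DTT (pH 7.6). Lysate protein incubated 60 min at 37°C with fluorogenic AMC substrates: Ac-DEVD (caspase-3/-7), Ac-VEID (-6), Ac-IETD (-8), Ac-LEHD (-9). AMC release read at ex 370/em 460 nm. Means of at least three independent experiments ± S.D.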

Assay [4] relates to LoVo cells. Kind of assay: Alkaline single-cell gel electrophoresis assay. The note with it: 12 hrs, IC50 concentration.
The next assay relates to LoVo–OxPt cells. In words: MTT cytotoxicity assay, oxaliplatin-resistant cells. The note with it: read-out: IC50 (μM) ± S.D. LoVo–OxPt; 48 hrs treatment, MTT test.
For assay [5], the system named is LoVo cells. In words: Nuclear DNA fragmentation ELISA. The note with it: 12 hr treatment, IC50 concentration. (In general: An ELISA detects its analyte on a solid surface through an enzyme-linked reagent.)

Where two headings read alike, the source gives them in different places.

For orientation: IC50 means the concentration that gives 50% inhibition. With `N.N.[Cl][Pt][Cl]` [CisPt, Cisplatin], the IC50 with MRC-5 fibroblasts stood at 19.7 ± 1.31 µM; with DLD1 cells it was 8.01 ± 2.22 µM; in the assay with SW480 cells, 25.2 ± 3.33 µM; in the assay with HFF-1 fibroblasts, 23.4 ± 1.97 µM; in the assay with LoVo cells [1] (72 hrs treatment), 9.02 ± 1.34 µM; in the assay on HCT-15 cells, 16.6 ± 2.63 µM.
As to `O=C1[O][Pt]2([NH][C@@H]3CCCC[C@H]3[NH]2)[O]C1=O` [OxPt, oxaliplatin], the IC50 was 23.9 ± 1.35 µM in the assay on MRC-5 fibroblasts; 5.81 ± 1.93 µM in the assay with DLD1 cells; 4.2 ± 0.75 µM with SW480 cells; 10.9 ± 1.34 µM with LoVo–OxPt cells; 27.1 ± 1.29 µM in the assay with HFF-1 fibroblasts; 2.05 ± 0.43 µM in the assay on LoVo cells [1] (48 hrs treatment). Also, the values for the IC50 with LoVo cells [1] (72 hrs treatment) and in the assay on HCT-15 cells were 0.33 ± 0.17 µM and 2.37 ± 0.58 µM, respectively. For the same compound, in [2], the cytochrome c release entry is “substantial cytohrome c release”. The “caspase-3/-7, -6, -8, -9 activity (free AMC)” value in assay [3] is “substantial activation of all caspases”. Besides, in the assay on LoVo cells [4], the “comet appearance / electrophoretic migration of DNA fragments” value is given as “significant increase in comet appearance”. Besides, the “increase in histone-DNA formation compared to controls” value in the assay on LoVo cells [5] was “roughly 30 fold”.
